The subject of series [1] is MT4. Briefly: Effective concentration of compound against HIV-1 IIIB strain in MT-4 cells. The format is functional, cell-based. To be noted: Homo sapiens. An outline of the steps: (§1)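 MT4 cells infected with HIV-1 IIIB. Virus-induced cytopathogenic effect scored. EC50 is the concentration protecting 50% of infected cells against cytopathogenicity. Relative potency is expressed against AMD3100.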

In series [2] the test system is MT4. The series can be described thus: Potency of compound against HIV-1 IIIB strain in MT-4 cells relative to AMD3100. The format is functional, Homo sapiens. Summed up: as §1
Series [3] relates to CEM-SS. The series can be described thus: Effective concentration of compound against HIV-1 LAI strain in CEM-SS cells. To be noted: Homo sapiens. It counts as functional, cell-based. An outline of the steps: (§2)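 CEM-SS cells infected with HIV-1 LAI. Virus replication followed by reverse transcriptase activity measurement. EC50 is the concentration inhibiting 50% of virus replication. Relative potency is the ratio to AMD3100.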

The subject of series [4] is GHOST CXCR4. Briefly: Inhibitory concentration of compound against HIV-1 LAI strain in GHOST CXCR4 cell line. The format is functional, cell-based. To be noted: Homo sapiens. An outline of the steps: (§3)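 GHOST osteosarcoma cells express CD4, CXCR4 or CCR5 plus an HIV-2 LTR-GFP reporter, grown in Dulbecco medium with 10% FCS. Seeded at 2.5 10⁵ per well; 24 h later pretreated with compound for 1 h at 37 °C. Infected with HIV-1 Lai (CXCR4) or Bal (CCR5), 2 h adsorption, washed, cultured 48 h with drug. GFP+ cells counted by flow cytometry; IC50 from median-effect plot.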

Another series relates to GHOST CCR5. The series can be described thus: Inhibitory concentration of compound against HIV-1 Ba1 strain in GHOST CCR5 cell line. The format is functional, cell-based. To be noted: Homo sapiens. An outline of the steps: as §3
The test system of series [5] is GHOST CXCR4. The series can be described thus: Potency of compound against HIV-1 LAI strain in GHOST CXCR4 cell line relative to AMD3100. The format is functional, Homo sapiens. An outline of the steps: as §3
The subject of series [6] is PBMC. Briefly: Effective concentration of compound against HIV-1 89.6 strain in PBMC cells. It counts as functional, cell-based. To be noted: Homo sapiens. An outline of the steps:
(§4)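 PBMC infected with dual-tropic HIV-1 89.6. Virus growth measured by reverse transcriptase activity. EC50 is the concentration protecting 50% of infected cells. Relative potency is expressed against AMD3100.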

The subject of series [7] is PBMC. The series can be described thus: Potency of compound against HIV-1 89.6 strain in PBMC cells relative to AMD3100. The format is functional, Homo sapiens. An outline of the steps: as §4
Series [8] can be described thus: (§5) Concentration of compound causing 50% death of uninfected cells. To be noted: human. The format is ADME, cell-based. An outline of the steps: (§6)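 Uninfected cells of each line (CEM-SS, MT4 or PBMC) exposed to compound; CC50 taken as the concentration causing 50% death of uninfected cells.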
A short description of series [9]: as §5. It counts as cell-based. To be noted: human, CEM-SS cells (uninfected). An outline of the steps:
as §6

In series [10] the test system is CEM-SS. The series can be described thus: Potency of compound against HIV-1 LAI strain in CEM-SS cells relative to AMD3100. The format is functional, Homo sapiens. Summed up: as §2

Where only a bound is given, the exact number is not on record here.

Usually EC50 stands for the midpoint of the concentration-response curve. A lower EC50 goes with an effect from little substance. For orientation: IC50 means the concentration at which inhibition is half-maximal. What is called CC50 is the concentration that lowers cell viability or growth by half. A high value points to better tolerance by the cells. Take `CCOC(=O)CCCCN1CCCN(Cc2ccc(CN3CCCNCCNCCCNCC3)cc2)CCNCCCNCC1`: the results for the EC50 in the series with MT4 [1], with CEM-SS [3] and in the series with PBMC [6] were 0.69 µM, 0.91 µM and 0.025 µM, respectively. Further, the Relative potency is reported as ~10 in the series on MT4 [2], ~7 with GHOST CXCR4 [5], ~7 in the series with PBMC [7] and ~7 in the series with CEM-SS [10]. For the same compound, the IC50 with GHOST CXCR4 [4] was 0.0071 µM; in the series on GHOST CCR5 it was > 50 µM. The CC50 in series [8] (MT4 cells (uninfected)), in series [8] (PBMC (uninfected)) and in series [9] was > 100 µM each time.

Turning to `CCCCCCCCCCCCCC(=O)N[C@@H](CCCCNC(=O)CCCCN1CCCN(Cc2ccc(CN3CCCNCCNCCCNCC3)cc2)CCNCCCNCC1)C(=O)N[C@@H](CO[C@@H]1O[C@@H](CO)[C@H](O)[C@H](O)[C@@H]1O)C(=O)O`, the EC50 in the series on MT4 [1] is 2.8 µM; in the series with CEM-SS [3], 5.2 µM; with PBMC [6], 0.47 µM. Further, the Relative potency with MT4 [2] is reported as ~45; with GHOST CXCR4 [5] it was ~90; in the series on PBMC [7], ~125; in the series with CEM-SS [10], ~40. The figures for the IC50 in the series with GHOST CXCR4 [4] and in the series on GHOST CCR5 were 0.086 µM and > 50 µM, respectively. The CC50 is > 50 µM in series [8] (MT4 cells (uninfected)), > 28 µM in series [8] (PBMC (uninfected)) and > 50 µM in series [9].

With `CCCCCCCCCCCCCC(=O)N[C@@H](CCCCNC(=O)CCCCN1CCCNCCN(Cc2ccc(CN3CCCNCCNCCCNCC3)cc2)CCCNCC1)C(=O)N[C@@H](CO[C@@H]1O[C@@H](CO)[C@H](O)[C@H](O)[C@@H]1O)C(=O)O`, the EC50 in the series with MT4 [1] came out at 2.9 µM; with CEM-SS [3], 6 µM; with PBMC [6], 0.25 µM. Moreover, the Relative potency in the series with MT4 [2] is ~45; in the series on GHOST CXCR4 [5], ~20; in the series on PBMC [7], ~65; in the series with CEM-SS [10], ~50. Also, the figures for the IC50 with GHOST CXCR4 [4] and with GHOST CCR5 were 0.021 µM and > 10 µM, respectively. Further, the CC50 was > 100 µM in series [8] (MT4 cells (uninfected)), > 10 µM in series [8] (PBMC (uninfected)) and > 100 µM in [9].

With `CCCCCCCCCCCCCC(=O)N[C@@H](CO[C@@H]1O[C@@H](CO)[C@H](O)[C@H](O)[C@@H]1O)C(=O)O`, the half-maximal effective concentration (EC50) in the series on MT4 [1] was > 100 µM; with CEM-SS [3] it was 10 µM. Besides, the CC50 in [8] (MT4 cells (uninfected)) and in series [9] was > 100 µM throughout.

As to `c1cc(CN2CCCNCCNCCCNCC2)ccc1CN1CCCNCCNCCCNCC1` [PLERIXAFOR], the EC50 with MT4 [1] is 0.065 µM; with CEM-SS [3], 0.127 µM; with PBMC [6], 0.0038 µM. The 50% inhibitory concentration (IC50) with GHOST CXCR4 [4] is 0.00095 µM; with GHOST CCR5, > 5 µM. Further, the CC50 in series [8] (MT4 cells (uninfected)), in series [8] (PBMC (uninfected)) and in [9] was > 10 µM in each case.

Regarding `Cc1cn([C@H]2C[C@H](N=[N+]=[N-])[C@@H](CO)O2)c(=O)[nH]c1=O` [ZIDOVUDINE], the EC50 in the series with MT4 [1] came out at 0.0099 µM; in the series with CEM-SS [3] it was 0.0063 µM; with PBMC [6], 0.024 µM.
